Experimental data from ChEMBL document CHEMBL3228044, “Studies on antianaphylactic agents. 6. Synthesis of some metabolites of 6-ethyl-3-(1H-tetrazol-5-yl)chromone and their analogues” (1979).

How the values were obtained:
[1] = tested on: Rattus norvegicus; experiment: Antianaphylactic activity in iv dosed male Sprague-Dawley rat assessed as inhibition of egg albumin/Bordetella pertussis-induced passive cutaneous anaphylaxis reaction; type: functional; conditions: read-out: ID50 (the source's name)
Outline: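 Sera from rats sensitized with im egg albumin plus ip sterilized B. pertussis (collected day 12) were diluted fourfold and injected intradermally into dorsal skin of 8-week rats (~280 g). At 72 h, rats received iv egg albumin 5 mg plus Evans blue 10 mg. Drug in saline or PEG 400 was given iv immediately before challenge. Dye-leakage area (mm2) was read at 30 min. ID50 by least squares on log dose, with 95% confidence limits.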

[2] = tested on: Rattus norvegicus; experiment: Antianaphylactic activity in po dosed male Sprague-Dawley rat assessed as inhibition of egg albumin/Bordetella pertussis-induced passive cutaneous anaphylaxis reaction; type: functional; conditions: read-out: ID50 (the source's name)
Outline: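 Homologous rat PCA used 72-h skin sensitization with fourfold-diluted anti-egg albumin serum, raised with B. pertussis adjuvant, in 8-week rats (~280 g). Drug was suspended in 3% gum arabic and given orally 5 min before iv challenge with egg albumin 5 mg plus Evans blue 10 mg. Dye-leakage area (mm2) was measured after 30 min. ID50 by least squares on log dose vs area, with 95% confidence limits.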

| SMILES | ED50 [1] [mg/kg] | ED50 [2] [mg/kg] |
| --- | --- | --- |
| CCC(=O)c1ccc2occ(-c3nnn[nH]3)c(=O)c2c1 | 0.29 |  |
| O=c1c(-c2nnn[nH]2)coc2ccc(CCO)cc12 | 0.21 | > 20 |
| O=c1c(-c2nnn[nH]2)coc2ccc(C(O)CO)cc12 (stereo not given) | 0.57 | > 20 |
| C=Cc1ccc2occ(-c3nnn[nH]3)c(=O)c2c1 | 0.49 |  |
| CCc1ccc2occ(-c3nnn[nH]3)c(=O)c2c1 | 0.25 | 5.9 |
| O=Cc1ccc2occ(-c3nnn[nH]3)c(=O)c2c1 | 1.1 | > 20 |
| CC(=O)OC(C)c1ccc2occ(-c3nnn[nH]3)c(=O)c2c1 (stereo not given) |  | > 20 |
| O=c1c(-c2nnn[nH]2)coc2ccc(CO)cc12 | 0.34 |  |
| CC(O)c1ccc2occ(-c3nnn[nH]3)c(=O)c2c1 (stereo not given) | 0.56 | 13.4 |
| CC(=O)c1ccc2occ(-c3nnn[nH]3)c(=O)c2c1 | 0.24 | 6.6 |
| O=C(O)Cc1ccc(O)c(C(=O)O)c1 | > 20 |  |
| CCCC(O)c1ccc2occ(-c3nnn[nH]3)c(=O)c2c1 (stereo not given) | 1.07 |  |
| CCc1ccc2occ(-c3nnnn3[C@@H]3O[C@H](C(=O)[O-])[C@@H](O)[C@H](O)[C@H]3O)c(=O)c2c1.[Na+] | > 20 |  |
| CCc1ccc(O)c(C(=O)O)c1 | > 20 |  |
| CC(C)(O)c1ccc2occ(-c3nnn[nH]3)c(=O)c2c1 | 1.13 |  |
| O=C([O-])c1cc(=O)c2c(OCC(O)COc3cccc4oc(C(=O)[O-])cc(=O)c34)cccc2o1.[Na+].[Na+] [CROMOLYN SODIUM] | 1.33 | > 100 |
| CCC(O)c1ccc2occ(-c3nnn[nH]3)c(=O)c2c1 (stereo not given) | 0.3 | > 20 |
